Source: ChEMBL document CHEMBL1131147, “7-Arylidenenaltrexones as selective delta1 opioid receptor antagonists” (J Med Chem, 1998)

What was measured:
[1] = biological target: Delta-type opioid receptor (Mus musculus) (UniProt P32300); assay: Inhibition of DADLE binding to Opioid receptor delta 1 of mouse vas deferens
Summary of the method: (§1)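 Electrically stimulated smooth muscle: guinea pig ileal longitudinal muscle with morphine or ethylketazocine, mouse vas deferens with DADLE. Antagonist 100 nM incubated 15 min (30 min in footnoted cases) before agonist. IC50 ratio = agonist IC50 with antagonist divided by control IC50 in the same preparation; mean ± SEM, n shown.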

[2] = Relative affinity for delta and kappa receptors
Summary of the method: (§2)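 Selectivity ratio = DADLE IC50 ratio (MVD) divided by morphine or EK IC50 ratio (GPI), with 100 nM antagonist. Where an IC50 ratio was below or near unity, a value of 1 was used.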

[3] = biological target: Kappa-type opioid receptor (Cavia porcellus) (UniProt P41144); assay: Inhibition of ethylketazocine binding to Opioid receptor kappa 1 of guinea pig ileal longitudinal muscle; summary of the method: as §1
Kappa-type opioid receptor (Cavia porcellus), sequence (P41144 whole entry): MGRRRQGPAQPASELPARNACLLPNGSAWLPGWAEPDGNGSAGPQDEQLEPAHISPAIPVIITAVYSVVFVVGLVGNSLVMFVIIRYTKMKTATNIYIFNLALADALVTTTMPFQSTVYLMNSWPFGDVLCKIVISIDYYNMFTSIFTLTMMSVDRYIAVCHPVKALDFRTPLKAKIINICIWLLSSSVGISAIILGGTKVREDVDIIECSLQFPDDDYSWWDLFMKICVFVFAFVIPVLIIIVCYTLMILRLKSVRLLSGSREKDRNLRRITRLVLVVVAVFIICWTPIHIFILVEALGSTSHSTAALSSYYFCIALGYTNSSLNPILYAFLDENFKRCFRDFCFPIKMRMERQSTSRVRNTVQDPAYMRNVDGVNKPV

[4] = Relative affinity for delta and mu receptors; summary of the method: as §2
[5] = biological target: Mu-type opioid receptor (Cavia porcellus) (UniProt P97266); assay: Inhibition of morphine binding to Opioid receptor mu 1 of guinea pig ileal longitudinal muscle; summary of the method: as §1
Mu-type opioid receptor (Cavia porcellus), sequence (P97266 whole entry): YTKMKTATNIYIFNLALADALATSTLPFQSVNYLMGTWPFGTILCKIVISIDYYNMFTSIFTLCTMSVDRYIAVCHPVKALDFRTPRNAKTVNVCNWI

[6] = biological target: Delta-type opioid receptor (Mus musculus) (UniProt P32300); assay: Antagonism of antinociceptive effect of DPDPE against delta 1 opioid receptor in male ICR mice at a sc dose of 16 umol/kg; type: functional, organism-based
Summary of the method: (§3)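 Male ICR mice, tail-flick antinociception. Antagonist given sc at the stated dose (µmol/kg), pretreatment timed so peak antagonism coincides with the agonist's peak antinociceptive response. Agonists: DPDPE (δ1), DSLET (δ2), morphine (µ), U50488 (κ). ED50 ratio = agonist ED50 with sc antagonist divided by control ED50, with 95% confidence limits.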

[7] = biological target: Mu-type opioid receptor (Mus musculus) (UniProt P42866); assay: Antagonism of antinociceptive effect of morphine against Opioid receptor mu 1 in male ICR mice at a sc dose of 16 umol/kg; type: functional, organism-based; summary of the method: as §3
Mu-type opioid receptor (Mus musculus), sequence (P42866 whole entry): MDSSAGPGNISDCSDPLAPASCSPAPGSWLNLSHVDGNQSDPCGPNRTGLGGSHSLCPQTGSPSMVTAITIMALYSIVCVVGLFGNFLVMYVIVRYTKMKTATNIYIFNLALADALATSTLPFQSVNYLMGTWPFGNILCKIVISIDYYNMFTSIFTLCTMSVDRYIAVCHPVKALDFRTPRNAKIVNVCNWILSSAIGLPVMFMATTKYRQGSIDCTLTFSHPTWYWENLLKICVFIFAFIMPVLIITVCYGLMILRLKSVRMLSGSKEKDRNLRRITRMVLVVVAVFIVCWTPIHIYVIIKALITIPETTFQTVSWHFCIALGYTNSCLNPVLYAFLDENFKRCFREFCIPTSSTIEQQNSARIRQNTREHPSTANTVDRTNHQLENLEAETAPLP

[8] = biological target: Kappa-type opioid receptor (Mus musculus) (UniProt P33534); assay: Antagonism of antinociceptive effect of U-50,488 against Opioid receptor kappa 1 in male ICR mice at a sc dose of 16 umol/kg; type: functional, organism-based; summary of the method: as §3
Kappa-type opioid receptor (Mus musculus), sequence (P33534 whole entry): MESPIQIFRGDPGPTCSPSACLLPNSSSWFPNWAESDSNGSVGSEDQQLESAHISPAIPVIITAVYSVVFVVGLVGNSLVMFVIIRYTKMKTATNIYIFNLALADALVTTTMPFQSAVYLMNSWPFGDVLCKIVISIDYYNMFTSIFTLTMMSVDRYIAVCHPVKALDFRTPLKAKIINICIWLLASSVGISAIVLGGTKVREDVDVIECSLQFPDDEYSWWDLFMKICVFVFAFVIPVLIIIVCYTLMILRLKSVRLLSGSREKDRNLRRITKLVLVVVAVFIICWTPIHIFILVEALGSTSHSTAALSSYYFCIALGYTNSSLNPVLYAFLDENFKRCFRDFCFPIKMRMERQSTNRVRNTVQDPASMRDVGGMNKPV

[9] = biological target: Delta-type opioid receptor (Mus musculus) (UniProt P32300); assay: Antagonism of antinociceptive effect of DSLET against delta 2 opioid receptor in male ICR mice at a sc dose of 16 umol/kg; type: functional, organism-based; summary of the method: as §3
[10] = biological target: Delta-type opioid receptor (Mus musculus) (UniProt P32300); assay: Antagonism of antinociceptive effect of DSLET against delta 2 opioid receptor in male ICR mice at a sc dose of 5 umol/kg; type: functional, organism-based; summary of the method: as §3
[11] = biological target: Kappa-type opioid receptor (Mus musculus) (UniProt P33534); assay: Antagonism of antinociceptive effect of U-50,488 against Opioid receptor kappa 1 in male ICR mice at a sc dose of 5 umol/kg; type: functional, organism-based; summary of the method: as §3
[12] = biological target: Mu-type opioid receptor (Mus musculus) (UniProt P42866); assay: Antagonism of antinociceptive effect of morphine against Opioid receptor mu 1 in male ICR mice at a sc dose of 5 umol/kg; type: functional, organism-based; summary of the method: as §3
[13] = biological target: Delta-type opioid receptor (Mus musculus) (UniProt P32300); assay: Antagonism of antinociceptive effect of DPDPE against delta 1 opioid receptor in male ICR mice at a sc dose of 5 umol/kg; type: functional, organism-based; summary of the method: as §3
[14] = biological target: Kappa-type opioid receptor (Mus musculus) (UniProt P33534); assay: Antagonism of antinociceptive effect of U-50,488 against kOpioid receptor kappa 1 in male ICR mice at a sc dose of 16 umol/kg; type: functional, organism-based; summary of the method: as §3
[15] = biological target: Kappa-type opioid receptor (Mus musculus) (UniProt P33534); assay: Antagonism of antinociceptive effect of U-50,488 against kOpioid receptor kappa 1 in male ICR mice at a sc dose of 5 umol/kg; type: functional, organism-based; summary of the method: as §3
[16] = biological target: Mu-type opioid receptor (Mus musculus) (UniProt P42866); assay: Antagonism of antinociceptive effect of morphine against Opioid receptor mu 1 in male ICR mice at a sc dose of 5 umol/kg.; type: functional, organism-based; summary of the method: as §3

Delta-type opioid receptor (Mus musculus), sequence (P32300 whole entry): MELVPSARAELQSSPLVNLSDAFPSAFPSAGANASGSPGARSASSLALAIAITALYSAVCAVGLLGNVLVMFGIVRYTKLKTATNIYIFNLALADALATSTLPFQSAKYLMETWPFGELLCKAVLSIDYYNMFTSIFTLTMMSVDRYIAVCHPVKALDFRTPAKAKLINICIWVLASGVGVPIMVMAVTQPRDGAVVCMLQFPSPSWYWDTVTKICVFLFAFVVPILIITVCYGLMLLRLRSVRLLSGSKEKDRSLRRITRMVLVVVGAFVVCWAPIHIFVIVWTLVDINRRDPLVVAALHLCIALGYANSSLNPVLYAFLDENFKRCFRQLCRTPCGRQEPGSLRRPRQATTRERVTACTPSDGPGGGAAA

SMILES | IC50 ratio [1] | Selectivity ratio [2] | IC50 ratio [3] | Selectivity ratio [4] | IC50 ratio [5] | ED50 ratio [6] | ED50 ratio [7] | ED50 ratio [8] | ED50 ratio [9] | ED50 ratio [10] | ED50 ratio [11] | ED50 ratio [12] | ED50 ratio [13] | ED50 ratio [14] | ED50 ratio [15] | ED50 ratio [16]
O=C1/C(=C\c2ccccc2F)C[C@@]2(O)C3Cc4ccc(O)c5c4C2(CCN3CC2CC2)[C@H]1O5 (stereo not given in full) | 17 | 10.3 | 1.65 | 4.4 | 3.86 |  |  |  |  |  |  |  |  |  |  | 
COc1cccc(/C=C2/C[C@@]3(O)C4Cc5ccc(O)c6c5C3(CCN4CC3CC3)[C@@H](O6)C2=O)c1 (stereo not given in full) | 18 | 18 | 0.95 | 2.8 | 6.44 |  |  |  |  |  |  |  |  |  |  | 
O=C1/C(=C\c2ccccc2)C[C@@]2(O)[C@H]3Cc4ccc(O)c5c4[C@@]2(CCN3CC2CC2)[C@H]1O5 | 35 | 17.5 | 2 | 2.7 | 13.1 | 16.8 | 5.7 | 1.8 | 9.6 |  |  |  |  |  |  | 
O=C1/C(=C\c2cccc(F)c2)C[C@@]2(O)C3Cc4ccc(O)c5c4C2(CCN3CC2CC2)[C@H]1O5 (stereo not given in full) | 16.3 | 12.9 | 1.26 | 2.1 | 7.83 |  |  |  |  |  |  |  |  |  |  | 
O=C1/C(=C\c2ccc(F)cc2)C[C@@]2(O)C3Cc4ccc(O)c5c4C2(CCN3CC2CC2)[C@H]1O5 (stereo not given in full) | 2.01 | 1.1 | 1.86 | 0.9 | 2.23 |  |  |  |  |  |  |  |  |  |  | 
O=C1/C(=C\c2ccc([N+](=O)[O-])cc2)C[C@@]2(O)C3Cc4ccc(O)c5c4C2(CCN3CC2CC2)[C@H]1O5 (stereo not given in full) | 1.9 | 1.9 | 1.07 | 0.4 | 4.42 |  |  |  |  |  |  |  |  |  |  | 
Cc1ccc(/C=C2/C[C@@]3(O)C4Cc5ccc(O)c6c5C3(CCN4CC3CC3)[C@@H](O6)C2=O)cc1 (stereo not given in full) | 22.3 | 9.1 | 2.45 | 3.2 | 7.05 |  |  |  |  |  |  |  |  |  |  | 
O=C1/C(=C\c2ccc(-c3cccc4ccccc34)cc2)C[C@@]2(O)C3Cc4ccc(O)c5c4C2(CCN3CC2CC2)[C@H]1O5 (stereo not given in full) | 12.7 | 6.9 | 1.85 | 10.3 | 1.23 |  |  |  |  |  |  |  |  |  |  | 
O=C1/C(=C\c2cccc([N+](=O)[O-])c2)C[C@@]2(O)C3Cc4ccc(O)c5c4C2(CCN3CC2CC2)[C@H]1O5 (stereo not given in full) | 5.18 | 5.2 | 0.5 | 5.2 | 1.15 |  |  |  |  |  |  |  |  |  |  | 
O=C1/C(=C\c2ccccc2Cl)C[C@@]2(O)C3Cc4ccc(O)c5c4C2(CCN3CC2CC2)[C@H]1O5 (stereo not given in full) | 130 | 130 | 0.85 | 130 | 1.34 | 11.4 | 7.1 | 0.9 | 7.2 | 0.87 | 0.73 | 0.53 | 3.7 |  |  | 
COc1ccccc1/C=C1/C[C@@]2(O)C3Cc4ccc(O)c5c4C2(CCN3CC2CC2)[C@@H](O5)C1=O (stereo not given in full) | 120 | 120 | 1.05 | 14.1 | 8.49 | 11.1 | 5.8 |  | 6.8 | 0.8 |  |  | 2 | 0.84 | 0.47 | 1.03
O=C1/C(=C\c2ccc(-c3ccc4ccccc4c3)cc2)C[C@@]2(O)C3Cc4ccc(O)c5c4C2(CCN3CC2CC2)[C@H]1O5 (stereo not given in full) | 11.6 | 11.6 | 1.07 | 3.5 | 3.32 |  |  |  |  |  |  |  |  |  |  | 
COc1ccc(/C=C2/C[C@@]3(O)C4Cc5ccc(O)c6c5C3(CCN4CC3CC3)[C@@H](O6)C2=O)cc1 (stereo not given in full) | 5.52 | 5.5 | 0.92 | 1.5 | 3.75 |  |  |  |  |  |  |  |  |  |  | 
COC(=O)c1ccc(/C=C2/C[C@@]3(O)C4Cc5ccc(O)c6c5C3(CCN4CC3CC3)[C@@H](O6)C2=O)cc1 (stereo not given in full) | 14.6 | 14.6 | 0.62 | 3.8 | 3.81 |  |  |  |  |  |  |  |  |  |  | 
